Activity calls are given as the source filed them. No cut-off for these calls is given here.
Experiments:
Vaccinia virus [1] = experiment: Antiviral activity against vaccinia virus IHD-J in BSC40 cells by CPE assay; type: functional, organism-based; details: Orthopoxvirus vaccinia, BSC-40
[2] = Cytotoxicity against vaccinia virus IHD-J infected BSC40 cells; type: cell-based, Macaca mulatta; details: rhesus monkey, BSC-40 cells infected with vaccinia virus IHD-J
Cowpox virus = experiment: Antiviral activity against cowpox virus by CPE assay; type: functional, organism-based
[3] = Metabolic stability in monkey Liver S9 fraction; type: ADME, subcellular, Macaca mulatta; details: rhesus monkey
Method in brief: (§1)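 Compound was incubated with liver S-9 extracts from each species, with NADPH added. Loss of parent compound was followed by LC/MS and reported as half-life in minutes.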

Monkeypox virus = experiment: Antiviral activity against monkeypox virus by CPE assay; type: functional, organism-based
Camelpox virus = experiment: Antiviral activity against camelpox virus by CPE assay; type: functional, organism-based
Variola virus [4] = experiment: Antiviral activity against variola virus BUT virus by CPE assay; type: functional, organism-based
Variola virus [5] = experiment: Antiviral activity against variola virus BSH virus by CPE assay; type: functional, organism-based
[6] = Metabolic stability in rat Liver S9 fraction; type: ADME, subcellular; method in brief: as §1
[7] = Metabolic stability in mouse Liver S9 fraction; type: ADME, subcellular; method in brief: as §1
[8] = Metabolic stability in dog Liver S9 fraction; type: ADME, subcellular, Canis lupus familiaris; method in brief: as §1
[9] = Metabolic stability in human Liver S9 fraction; type: ADME, subcellular; method in brief: as §1
Vaccinia virus [10] = experiment: Antiviral activity assessed as inhibition of extracellular virus formation in vaccinia virus IHD-J infected BSC40 cells at 5 uM after 24 hrs; type: functional, organism-based; details: Orthopoxvirus vaccinia, BSC-40
[11] = Tmax in rat at 2 mg/kg, po; type: ADME, organism-based; parameters: dose 2 mg/kg, route oral; details: in vivo
Method in brief: (§2)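 Rats were dosed orally in 0.75% Methocell/1% Tween vehicle, and a separate intravenous arm was run to derive bioavailability. Plasma concentration–time data gave Tmax, Cmax, AUC, t1/2, clearance, Vss and %F.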

[12] = Cmax in rat at 2 mg/kg, po; type: ADME, organism-based; parameters: dose 2 mg/kg, route oral; details: in vivo; method in brief: as §2
[13] = AUC in rat at 2 mg/kg, po; type: ADME, organism-based; parameters: dose 2 mg/kg, route oral; details: plasma; method in brief: as §2
[14] = Half life in rat at 2 mg/kg, po; type: ADME, organism-based; parameters: dose 2 mg/kg, route oral; details: in vivo; method in brief: as §2
[15] = Clearance in rat at 2 mg/kg, po; type: ADME, organism-based; parameters: dose 2 mg/kg, route oral; details: in vivo; method in brief: as §2
Rattus norvegicus = experiment: Volume of distribution at steady state in rat at 2 mg/kg, po; type: ADME, organism-based; parameters: dose 2 mg/kg, route oral; details: in vivo; method in brief: as §2
[16] = Oral bioavailability in rat at 2 mg/kg, po; type: ADME, organism-based; details: in vivo; method in brief: as §2
Mus musculus = experiment: Toxicity in mouse at 2000 mg/kg after 28 days; type: organism-based; parameters: dose 2000 mg/kg; details: in vivo, 672 h
Method in brief: (§3)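 Animals received 28-day repeat dosing, and the no observable adverse effect level (NOAEL) was determined.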

Cynomolgus monkey = experiment: Toxicity in cynomolgus monkey at 600 mg/kg after 28 days; type: organism-based, Macaca fascicularis; parameters: dose 600 mg/kg; details: in vivo, 672 h; method in brief: as §3
Human alphaherpesvirus 1 = experiment: Antiviral activity against HSV1 KOS by plaque reduction assay; type: functional, organism-based; details: Human alphaherpesvirus 1, KOS
Human betaherpesvirus 5 = experiment: Antiviral activity against human cytomegalovirus AD169 by plaque reduction assay; type: functional, organism-based; details: Human betaherpesvirus 5, AD169
[17] = system: Respiratory syncytial virus; experiment: Antiviral activity against RSV A by plaque reduction assay; type: functional, organism-based; details: human respiratory syncytial virus
[18] = system: Bovine viral diarrhea virus 1; experiment: Antiviral activity against BVDV NADL by plaque reduction assay; type: functional, organism-based; details: Bovine viral diarrhea virus isolates and strains
Rotavirus = experiment: Antiviral activity against rotavirus by plaque reduction assay; type: functional, organism-based

Structure (SMILES)	EC50 (Vaccinia virus [1])	CC50 [2]	EC50 (Monkeypox virus)	EC50 (Camelpox virus)	EC50 (Variola virus [4])	EC50 (Variola virus [5])	also measured
COc1ccc(C(=O)NN2C(=O)[C@@H]3C4C=CC(C5CC54)[C@@H]3C2=O)cc1 (stereo partly specified)	2200 nM	> 100000 nM	–	–	–	–	–
O=C(NN1C(=O)[C@@H]2C3C=CC(C4CC43)[C@@H]2C1=O)c1cccc(Cl)c1 (stereo partly specified)	40 nM	> 100000 nM	–	–	–	–	EC50 (Cowpox virus): 600 nM
O=C(NN1C(=O)[C@@H]2C3C=CC(C4CC43)[C@@H]2C1=O)c1ccc(Br)cc1 (stereo partly specified)	20 nM	> 100000 nM	10 nM	10 nM	20 nM	50 nM	half-life [3]: > 3.33 h; half-life [6]: > 3.33 h; half-life [7]: > 3.33 h; half-life [8]: > 3.33 h; half-life [9]: 0.95 h
CN(C)c1ccc(C(=O)NN2C(=O)[C@@H]3C4C=CC(C5CC54)[C@@H]3C2=O)cc1 (stereo partly specified)	2000 nM	> 100000 nM	–	–	–	–	–
O=C(NN1C(=O)[C@@H]2C3C=CC(C4CC43)[C@@H]2C1=O)c1ccc(C(F)(F)F)cc1 (stereo partly specified)	40 nM	> 100000 nM	10 nM	10 nM	20 nM	50 nM	half-life [3]: > 3.33 h; half-life [6]: > 3.33 h; half-life [7]: > 3.33 h; half-life [8]: > 3.33 h; half-life [9]: > 3.33 h; Activity (Vaccinia virus [10]): Active; Tmax [11]: 2.2 h; Cmax [12]: 920 ng/mL; AUC [13]: 6100 ng·h/mL; half-life [14]: 4.2 h; CL/F [15]: 8.67 mL/min/kg; Vss (Rattus norvegicus): 0.6 L/kg; bioavailability [16]: 31%; Activity (Mus musculus): Non-toxic; Activity (Cynomolgus monkey): Non-toxic; EC50 (Human alphaherpesvirus 1): > 40000 nM; EC50 (Human betaherpesvirus 5): > 40000 nM; EC50 [17]: > 40000 nM; EC50 [18]: > 40000 nM; EC50 (Rotavirus): > 40000 nM
O=C(NN1C(=O)[C@@H]2C3C=CC(C4CC43)[C@@H]2C1=O)c1ccccn1 (stereo partly specified)	> 20000 nM	> 100000 nM	> 16000 nM	4200 nM	10000 nM	> 20000 nM	–
O=C(NN1C(=O)[C@@H]2C3C=CC(C4CC43)[C@@H]2C1=O)c1ccccc1Cl (stereo partly specified)	3000 nM	> 100000 nM	–	–	–	–	EC50 (Cowpox virus): > 20000 nM
Cc1cc(C(=O)NN2C(=O)[C@@H]3C4C=CC(C5CC54)[C@@H]3C2=O)[nH]n1 (stereo partly specified)	7100 nM	> 100000 nM	–	–	–	–	–
Cn1cccc1C(=O)NN1C(=O)[C@@H]2C3C=CC(C4CC43)[C@@H]2C1=O (stereo partly specified)	15800 nM	> 100000 nM	–	–	–	–	–
O=C(NN1C(=O)[C@@H]2C3C=CC(C4CC43)[C@@H]2C1=O)c1ccc(Cl)cc1 (stereo partly specified)	20 nM	> 100000 nM	–	–	–	–	EC50 (Cowpox virus): 770 nM
O=C(NN1C(=O)[C@@H]2C3C=CC(C4CC43)[C@@H]2C1=O)c1ccncc1 (stereo partly specified)	500 nM	> 100000 nM	150 nM	110 nM	220 nM	400 nM	–
Nc1ccc(C(=O)NN2C(=O)[C@@H]3C4C=CC(C5CC54)[C@@H]3C2=O)cc1 (stereo partly specified)	7700 nM	> 92000 nM	–	–	–	–	–
O=C(NN1C(=O)[C@@H]2C3C=CC(C4CC43)[C@@H]2C1=O)c1ccc([N+](=O)[O-])cc1 (stereo partly specified)	20 nM	> 86000 nM	–	–	–	–	–
O=C(NN1C(=O)[C@@H]2C3C=CC(C4CC43)[C@@H]2C1=O)c1cccc(Br)c1 (stereo partly specified)	50 nM	> 100000 nM	–	–	–	–	–
O=C(NN1C(=O)[C@@H]2C3C=CC(C4CC43)[C@@H]2C1=O)c1ccccc1Br (stereo partly specified)	2300 nM	> 100000 nM	3600 nM	3800 nM	1400 nM	3300 nM	–
O=C(NN1C(=O)[C@@H]2C3CCC(C4CC43)[C@@H]2C1=O)c1ccc(C(F)(F)F)cc1 (stereo partly specified)	20 nM	> 100000 nM	80 nM	30 nM	10 nM	200 nM	–
O=C(NN1C(=O)[C@@H]2C3C=CC(C4CC43)[C@@H]2C1=O)c1cccnc1 (stereo partly specified)	740 nM	> 100000 nM	–	–	–	–	–

— ChEMBL document CHEMBL1142975 (J Med Chem, 2007)
